# Data taken from ChEMBL document CHEMBL4610079, “Anti-inflammatory Flavanones and Flavones from Tephrosia linearis” (2020).
# Experiments:
# Format in all cases: functional
# PBMC [1] = experiment: Antiinflammatory activity in LPS-induced human PBMC cells assessed as IL-1beta release at 100 uM after 24 hrs by luminex based bead assay relative to control
# Procedure, shortened: (§1)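 Pooled cryopreserved human PBMCs from three donors were thawed and resuspended in RPMI 1640 with 10% FBS, at 100 000 cells/well. Each test item was given at 100 μM from a 20 mM DMSO stock, with 0.5% final DMSO. It was co-incubated with 10 μg/mL LPS for 24 h at 37 °C and 5% CO2. Supernatant was read by MagPix cytokine bead array, expressed as % of LPS control, n = 1.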
# PBMC [2] = experiment: Antiinflammatory activity in LPS-induced human PBMC cells assessed as IL-2 release at 100 uM after 24 hrs by luminex based bead assay relative to control; procedure, shortened: as §1
# PBMC [3] = experiment: Antiinflammatory activity in LPS-induced human PBMC cells assessed as IL-6 release at 100 uM after 24 hrs by luminex based bead assay relative to control; procedure, shortened: as §1
# PBMC [4] = experiment: Antiinflammatory activity in LPS-induced human PBMC cells assessed as GM-CSF release at 100 uM after 24 hrs by luminex based bead assay relative to control; procedure, shortened: as §1
# PBMC [5] = experiment: Antiinflammatory activity in LPS-induced human PBMC cells assessed as TNFalpha release at 100 uM after 24 hrs by luminex based bead assay relative to control; procedure, shortened: as §1
SMILES,Activity (PBMC [1]) [%],Activity (PBMC [2]) [%],Activity (PBMC [3]) [%],Activity (PBMC [4]) [%],Activity (PBMC [5]) [%]
CC(C)Cc1ccc(C(C)C(=O)O)cc1 (stereo not given) [IBUPROFEN],199.29,80.33,46.46,47.76,12.23
COc1c(O)cc2oc(-c3ccc(O)c(O)c3)c(O[C@@H]3O[C@@H](C)[C@H](O)[C@@H](O)[C@H]3O)c(=O)c2c1O,4.81,57.6,0.64,8.63,0.54
COc1cc(-c2cc(=O)c3ccc(O)cc3o2)ccc1O,109.22,57.64,100,92.58,3.64
COc1cc(O)c2c(=O)cc(-c3ccc(O)c(OC)c3)oc2c1 [VELUTIN],0.8,57.6,0.09,8.63,0.92
C=C(C)C(O)Cc1c(O)cc2oc(-c3ccc(O)cc3)cc(=O)c2c1O (stereo not given),103.28,57.64,238.54,38.92,5.2
COc1cc2c(c(O)c1CC=C(C)C)C(=O)C[C@@H](c1ccc(O)cc1)O2,102.34,57.64,19.57,46.89,6.38
C=C(C)C(O)Cc1c(OC)cc2c(c1O)C(=O)C[C@@H](c1ccc(O)cc1)O2 (stereo not given in full),53.77,17.72,25.79,32.47,4.03
O=c1cc(-c2ccc(O)c(O)c2)oc2cc(O)cc(O)c12 [LUTEOLIN],0.67,57.6,0.04,8.63,0.17
COc1c2c(c(/C=C\C(C)(C)O)c3oc(-c4ccccc4)cc(=O)c13)OC(C)(C)C=C2,1.18,57.6,0,8.63,0.17
CC(C)=CCc1c(O)cc2oc(-c3ccc(O)cc3)cc(=O)c2c1O,40.83,17.72,24.72,48.79,5.01
CC1(C)C=Cc2c(cc(O)c3c(=O)cc(-c4ccc(O)cc4)oc23)O1 [ATALANTOFLAVONE],48.35,57.64,7.23,4.87,1.12
C=C(C)/C=C/c1c2c(c(O)c3c(=O)cc(-c4ccccc4)oc13)C=CC(C)(C)O2,169.84,17.72,622.32,78.39,1.89
COc1cc(-c2cc(=O)c3cc(OC)c(O)cc3o2)ccc1O,170.51,17.72,43.11,17.39,4.03
C=C(C)/C=C/c1c2c(c(OC)c3c(=O)cc(-c4ccccc4)oc13)C=CC(C)(C)O2,75.85,57.6,97.43,83.73,3.15
COc1cc([C@@H]2CC(=O)c3cc(OC)c(O)cc3O2)ccc1O,220.43,57.6,100,35.76,12.55
CC(=O)OCC1(C)C=Cc2c(cc(O)c3c2O[C@H](c2ccccc2)CC3=O)O1 (stereo not given in full),157.09,17.72,43.39,40.97,2.66
O=c1cc(-c2ccc(O)cc2)oc2cc(O)cc(O)c12 [APIGENIN],105.17,57.6,48.33,32.47,4.22
COc1c2c(c(/C=C/C(C)(C)OC)c3oc(-c4ccccc4)cc(=O)c13)OC(C)(C)C=C2,68.27,57.6,10.89,17.39,0.92
COc1cc2oc(-c3ccc(O)c(O)c3)c(O[C@@H]3O[C@@H](C)[C@H](O)[C@@H](O)[C@H]3O)c(=O)c2c(O)c1OC,148.44,17.72,24.94,48.79,3.83
